Experimental data reported in ChEMBL document CHEMBL2203129, “Structure-activity relationship studies of naphthol AS-E and its derivatives as anticancer agents by inhibiting CREB-mediated gene transcription” (Bioorg Med Chem, 2012).

Experiments:
[1] = tested on: MCF7; experiment: Growth inhibition of human MCF7 cells after 72 hrs by MTT assay; assay type: functional; conditions: MCF7, 72 h
[2] = Inhibition of KIX domain of CBP interaction with KID domain of CREB after 20-24 hrs by Renilla luciferase complementation assay
Procedure, shortened: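 RLucC-KIX (20 ng) and KID-RLucN lysate (1.0 µg) per reaction in Renilla lysis buffer with compound, incubated at 4 °C for 20–24 h; residual luminescence read with benzyl-coelenterazine in PBS pH 7.4.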

[3] = Inhibition of CREB-mediated gene transcription in human HEK293T cells by renilla luciferase reporter assay; assay type: cell-based; conditions: HEK-293T
Procedure, shortened: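 HEK 293T cells transfected with pCRE-RLuc, replated after 3 h and attached overnight; compound added, then forskolin (final 10 µM) 30 min later; 5 h at 37 °C.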

[4] = tested on: A549; experiment: Growth inhibition of human A549 cells after 72 hrs by MTT assay; assay type: functional; conditions: A549, 72 h
[5] = tested on: MDA-MB-468; experiment: Growth inhibition of human MDA-MB-468 cells after 72 hrs by MTT assay; assay type: functional; conditions: MDA-MB-468, 72 h
[6] = tested on: MDA-MB-231; experiment: Growth inhibition of human MDA-MB-231 cells after 72 hrs by MTT assay; assay type: functional; conditions: MDA-MB-231, 72 h

Row | Structure (SMILES) | GI50 [1] | IC50 [2] | IC50 [3] | GI50 [4] | GI50 [5] | GI50 [6]
1 | O=C(Nc1ccncc1)c1cc2ccccc2cc1O | 15.8 µM | 16.3 µM | 20.7 µM | 25 µM | 63.4 µM | 35.5 µM
2 | COc1ccc(NC(=O)c2cc3ccccc3cc2O)cc1 | 6.55 µM | > 50 µM | > 50 µM | 85.7 µM | 79.3 µM | 75.5 µM
3 | O=C(Nc1cccc(Cl)c1)c1cc2ccccc2cc1O | 2.43 µM | > 50 µM | 2.7 µM | 3.68 µM | 2.58 µM | 4.91 µM
4 | O=C(Nc1ccc(F)cc1)c1cc2ccccc2cc1O | 4.16 µM | 1.73 µM | 4.86 µM | 6.78 µM | 2.78 µM | 11.4 µM
5 | O=C(Nc1ccc(Br)cc1)c1cc2ccccc2cc1O | 1.83 µM | 9.59 µM | 3.45 µM | 3.98 µM | 6.61 µM | 9.93 µM
6 | O=C(Nc1ccccc1Cl)c1cc2ccccc2cc1O | 2.27 µM | 5.43 µM | 5.72 µM | 4.83 µM | 6.65 µM | 17.2 µM
7 | O=C(Nc1ccc(F)c(F)c1)c1cc2ccccc2cc1O | 2.09 µM | 2.39 µM | 3.73 µM | 3.57 µM | 4.19 µM | 11.6 µM
8 | O=C(Nc1ccc(I)cc1)c1cc2ccccc2cc1O | 9.76 µM | 34.5 µM | 4.98 µM | 5.51 µM | 2.94 µM | 7.87 µM
